Experimental data reported in ChEMBL document CHEMBL1142984, “Stabilization of G-quadruplex DNA and down-regulation of oncogene c-myc by quindoline derivatives” (J Med Chem, 2007).
Active and inactive are the calls of the source. The rule behind the calls is not given here.

Tests used:
[1] = Inhibition of Pu27 oligomer hybridization with Pu27rev at 18 uM by PCR stop assay
In short: (§1)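 Test oligomer plus complementary strand ([…]) in 1×PCR buffer with 0.16 mM dNTP, 2.5 U Taq and derivative […]. Cycling: 94 C 3 min, then 30 cycles of 94 C 30 s, 58 C 30 s, 72 C 30 s. Products run on 15% nondenaturing polyacrylamide in 1×TBE, silver stained; quadruplex stabilization blocks extension.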

[2] = Stabilization of Pu27 oligomer by inducing G-quadruplex formation assessed as inhibition of hybridization with Pu27rev by PCR stop assay; in short: as §1
[3] = Inhibition of Pu27-13, 14 oligomer hybridization with Pu27rev at 36 uM by PCR stop assay; in short: as §1
[4] = Inhibition of Pu27 oligomer hybridization with Pu27rev at 36 uM by PCR stop assay; in short: as §1
[5] = tested on: HepG2; test: Growth inhibition in HepG2 cells after 7 days; type: functional, cell-based; conditions: Homo sapiens, HepG2, 168 h
In short: (§2)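 Hep G2 cells in RPMI-1640 with 10% FBS at 37 C, 5% CO2. About 5000 cells seeded; compound ([…], freshly dissolved) added 24 h after plating and re-added at day 5. Cell counts and viability by trypan blue exclusion daily, days 1 to 8. IC50 calculated at days 5 and 7 of treatment.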

[6] = tested on: HepG2; test: Inhibition of c-myc expression in HepG2 cells at 100 uM; type: functional, cell-based; conditions: Homo sapiens
In short: (§3)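 About 5 × 10^5 Hep G2 cells seeded, treated 24 h after plating with derivative (6.25 to 100 µM) for 24 h. Total RNA extracted and reverse transcribed at 42 C for 60 min. PCR used […], 500 µM dNTPs, 36 cycles (95/50/72 C, 1 min each). Products read on 1.5% agarose against β-actin.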

[7] = tested on: Ramos; test: Inhibition of c-myc expression in Ramos cells at 10 uM; type: functional, cell-based; conditions: Homo sapiens
In short: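 Ramos cells (about 1 × 105 seeded) treated with derivative at […] and harvested 24 h later alongside untreated cells. RNA reverse transcribed at 42 C for 60 min. PCR used […], 36 cycles (95/50/72 C, 1 min each). Products resolved on 1.5% agarose.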

[8] = tested on: HepG2; test: Growth inhibition in HepG2 cells after 5 days; type: functional, cell-based; conditions: Homo sapiens, HepG2, 120 h; in short: as §2
[9] = tested on: HepG2; test: Inhibition of c-myc expression in HepG2 cells at 50 uM; type: functional, cell-based; conditions: Homo sapiens; in short: as §3
[10] = Inhibition of Pu27 oligomer hybridization with Pu27rev at 6 uM by PCR stop assay; in short: as §1

Row | Structure (SMILES) | Activity [1] | Activity [2] | Activity [3] | Activity [4] | IC50 [5] | IC50 [8] | Activity [10] | Activity [6] | Activity [7] | Activity [9]
1 | OCCNc1c2ccccc2nc2c1[nH]c1ccccc12 | – | Active | inactive | Active | – | – | – | – | – | –
2 | CN(C)CCCNc1c2ccccc2nc2c1[nH]c1ccccc12 | Active | Active | inactive | – | – | – | – | – | – | –
3 | OCCCNc1c2ccccc2nc2c1[nH]c1ccccc12 | – | Active | inactive | Active | 1300 nM | 1000 nM | – | Active | Active | –
4 | CCN(CC)CCNc1c2ccccc2nc2c1[nH]c1ccccc12 | – | Active | inactive | – | 300 nM | 200 nM | Active | – | Active | Active
5 | CN(C)CCNc1c2ccccc2nc2c1[nH]c1ccccc12 | Active | Active | inactive | – | – | – | – | – | – | –
6 | CCN(CC)CCNc1c2ccccc2nc2c1oc1ccccc12 | Active | Active | inactive | – | – | – | – | – | – | –
7 | OCCNc1c2ccccc2nc2c1oc1ccccc12 | – | Active | inactive | Active | – | – | – | – | – | –

Further lines, with some results ahead:

Row | Activity [1] | Activity [2] | Activity [3] | Activity [4] | IC50 [5] | IC50 [8] | Activity [10] | Structure (SMILES) | Activity [6] | Activity [7] | Activity [9]
8 | Active | Active | inactive | – | – | – | – | CN(C)CCNc1c2ccccc2nc2c1oc1ccccc12 | – | – | –
9 | Active | Active | inactive | – | – | – | – | CN(C)CCCNc1c2ccccc2nc2c1oc1ccccc12 | – | – | –
10 | – | Active | inactive | Active | – | – | – | OCCCNc1c2ccccc2nc2c1oc1ccccc12 | – | – | –
